Laboratory results from ChEMBL document CHEMBL5316295, “Systematic Design of Adenosine Analogs as Inhibitors of a Clostridioides difficile-Specific DNA Adenine Methyltransferase Required for Normal Sporulation and Persistence” (J Med Chem, 2023).
Calls of active or inactive are those of the source.

Assays:
[1] = target: mRNA (2'-O-methyladenosine-N(6)-)-methyltransferase (Homo sapiens) (UniProt Q9H4Z3); assay: Inhibition of human PCIF1 using m7GpppAmG as substrate and SAM as cosubstrate at 10 uM incubated for 15 mins
In short: (§1)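 Enzyme 0.1 μM with 5 μM RNA, 30 μM SAM and 10 μM inhibitor at ~22 °C in 50 mM Tris–HCl pH 7.5, 100 mM NaCl, 1 mM DTT, 0.25% DMSO. PCIF1 run 15 min with capped RNA; MettL5-Trm112 run 1 h with ssRNA.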

[2] = target: METTL5-TRM112 (Homo sapiens) (UniProt Q9UI30+Q9NRN9); assay: Inhibition of human METTL5/TRM112 using 5'-UCG UAA CAA GGU UU-3' as substrate and SAM as cosubstrate at 10 uM incubated for 1 hr; format: protein-complex assay; in short: as §1
[3] = system: Caulobacter vibrioides; assay: Inhibition of Caulobacter vibrioides CcrM using 5'-CGA TTC AAA AAG TCC CAA G-3' and 3'-GCT AAG TTT TTC AGG GTT C-5' as substrate and SAM as cosubstrate at 10 uM incubated for 5 mins
In short: (§2)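 Conditions were enzyme 0.1 μM, DNA 5 μM, SAM 30 μM, inhibitor 10 μM, at ~22 °C in 50 mM Tris–HCl pH 7.5, 100 mM NaCl, 1 mM DTT, 0.25% DMSO, run 5 min. Substrate and SAM levels were above K_M.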

[4] = target: T1, DNA adenine methylase (Escherichia coli K-12) (UniProt P0AEE8); assay: Inhibition of Escherichia coli Dam using 5'-CCG CGG ATC CTG CT-3' and 3'-GGC GCC TAG GAC GA-5' as substrate and SAM as cosubstrate at 10 uM incubated for 5 mins; in short: as §2
T1 sequence (whole entry): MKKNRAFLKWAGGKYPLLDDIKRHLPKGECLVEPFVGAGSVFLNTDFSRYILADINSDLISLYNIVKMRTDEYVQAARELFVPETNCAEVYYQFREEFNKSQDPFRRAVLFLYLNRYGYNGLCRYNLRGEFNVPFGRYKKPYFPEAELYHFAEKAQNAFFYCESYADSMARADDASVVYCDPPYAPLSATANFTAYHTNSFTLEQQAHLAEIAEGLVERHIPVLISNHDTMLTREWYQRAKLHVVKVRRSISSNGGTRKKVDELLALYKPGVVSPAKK

[5] = target: Histone-lysine N-methyltransferase EZH2 (Homo sapiens) (UniProt Q15910); assay: Inhibition of EZH2 (unknown origin) using chicken core histone as substrate and 3H-SAM as cosubstrate at 10 uM pretreated with compound for 20 mins in presence of chicken core histone followed by cosubstrate addition and measured after 1 hr; conditions: time 80.0 min
In short: (§3)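 Enzymes (DOT1L 1 nM; EZH2, G9a, PRMT1 5 nM) mixed with substrate (0.05 mg/mL oligonucleosomes for DOT1L; 0.05 mg/mL core histone for EZH2; 5 μM H3 1–21 peptide for G9a; 5 μM H4 for PRMT1). Compound (10 μM) added for 20 min at room temperature, then 1 μM ³H-SAM for 1 h at 30 °C; filter-paper read-out. Triplicates, mean ± SD.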

[6] = target: METTL3/METTL14 (Homo sapiens) (UniProt Q86U44+Q9HCE5); assay: Inhibition of human METTL3/METTL14 using 5'-AAC AGA AUG GGA CUG UUC-3' as substrate and SAM as cosubstrate at 10 uM incubated for 15 mins; format: protein-complex assay
In short: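 Under CamA conditions (100 mM NaCl) the assay ran 15 min with 10 μM inhibitor. An alternative condition used 0.1 μM enzyme, 10 μM ssRNA, 20 μM SAM in 50 mM HEPES pH 7.5, 5 mM NaCl, 1 mM DTT, 0.25% DMSO for 10 min.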

[7] = target: DNMT3A-DNMT3L (Mus musculus) (UniProt O88508+Q9CWR8); assay: Inhibition of mouse DNMT3A/DNMT3L using 5'-G CATGCGTTCTAATTAGAAUGCATG-3' and 3'-GTA CGS AAG ATT AAT CTT GCG TAC G-5' as substrate and SAM as cosubstrate at 10 uM incubated for 1 hr; format: protein-complex assay
In short: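 Dnmt3a-3L (0.5 μM) with 5 μM dsDNA, 25 μM SAM and 10 μM inhibitor in 20 mM Tris pH 7.5, 40 mM NaCl, 4 mM DTT, 20% glycerol, run 1 h at 37 °C.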

[8] = target: DNA (cytosine-5)-methyltransferase 1 (Homo sapiens) (UniProt P26358); assay: Inhibition of human DNMT1 (351 to 1600 residues) using 5'-CCT GCG GAG GCT MGT CAT GA-3' and 3'-GGACGCCTCCGAGCAGTACT-5' as substrate and SAM as cosubstrate at 10 uM incubated for 1 hr
In short: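 DNMT1 (0.1 μM) with 1 μM hemimethylated dsDNA, 5.5 μM SAM and 10 μM inhibitor in 50 mM Tris pH 7.5, 1 mM EDTA, run 1 h at 37 °C.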

[9] = target: Protein arginine N-methyltransferase 1 (Homo sapiens) (UniProt Q99873); assay: Inhibition of PRMT1 (unknown origin) using histone H4 as substrate and 3H-SAM as cosubstrate at 10 uM pretreated with compound for 20 mins in presence of histone H4 followed by cosubstrate addition and measured after 1 hr; conditions: time 80.0 min; in short: as §3

Measured: inhibition

Chain of Protein arginine N-methyltransferase 1 (Homo sapiens) (Q99873 whole entry, looked up): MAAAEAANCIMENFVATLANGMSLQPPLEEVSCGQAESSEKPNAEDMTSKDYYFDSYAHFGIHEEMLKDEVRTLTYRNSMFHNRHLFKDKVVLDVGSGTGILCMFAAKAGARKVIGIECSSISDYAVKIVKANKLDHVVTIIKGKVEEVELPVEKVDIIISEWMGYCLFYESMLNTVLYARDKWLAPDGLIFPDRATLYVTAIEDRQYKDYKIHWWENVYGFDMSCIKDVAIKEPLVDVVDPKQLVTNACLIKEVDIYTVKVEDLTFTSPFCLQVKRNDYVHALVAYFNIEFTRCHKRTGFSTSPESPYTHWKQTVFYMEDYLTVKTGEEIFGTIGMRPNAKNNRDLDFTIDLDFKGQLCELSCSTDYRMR
Chain of DNMT3A-DNMT3L (Mus musculus) (Q9CWR8 whole entry, looked up, other chains not shown): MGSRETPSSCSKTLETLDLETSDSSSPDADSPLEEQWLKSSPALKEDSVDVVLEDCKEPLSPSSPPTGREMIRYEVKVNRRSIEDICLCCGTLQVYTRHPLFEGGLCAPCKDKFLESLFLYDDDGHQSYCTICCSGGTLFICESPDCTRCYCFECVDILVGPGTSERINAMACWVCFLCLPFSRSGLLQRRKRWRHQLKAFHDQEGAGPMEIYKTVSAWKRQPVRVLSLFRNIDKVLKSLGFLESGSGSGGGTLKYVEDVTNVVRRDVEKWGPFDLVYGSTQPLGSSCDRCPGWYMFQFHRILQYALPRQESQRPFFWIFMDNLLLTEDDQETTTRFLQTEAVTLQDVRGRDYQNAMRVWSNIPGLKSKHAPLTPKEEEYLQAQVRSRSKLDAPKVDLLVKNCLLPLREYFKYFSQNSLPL
Chain of Histone-lysine N-methyltransferase EZH2 (Homo sapiens) (Q15910 whole entry, looked up): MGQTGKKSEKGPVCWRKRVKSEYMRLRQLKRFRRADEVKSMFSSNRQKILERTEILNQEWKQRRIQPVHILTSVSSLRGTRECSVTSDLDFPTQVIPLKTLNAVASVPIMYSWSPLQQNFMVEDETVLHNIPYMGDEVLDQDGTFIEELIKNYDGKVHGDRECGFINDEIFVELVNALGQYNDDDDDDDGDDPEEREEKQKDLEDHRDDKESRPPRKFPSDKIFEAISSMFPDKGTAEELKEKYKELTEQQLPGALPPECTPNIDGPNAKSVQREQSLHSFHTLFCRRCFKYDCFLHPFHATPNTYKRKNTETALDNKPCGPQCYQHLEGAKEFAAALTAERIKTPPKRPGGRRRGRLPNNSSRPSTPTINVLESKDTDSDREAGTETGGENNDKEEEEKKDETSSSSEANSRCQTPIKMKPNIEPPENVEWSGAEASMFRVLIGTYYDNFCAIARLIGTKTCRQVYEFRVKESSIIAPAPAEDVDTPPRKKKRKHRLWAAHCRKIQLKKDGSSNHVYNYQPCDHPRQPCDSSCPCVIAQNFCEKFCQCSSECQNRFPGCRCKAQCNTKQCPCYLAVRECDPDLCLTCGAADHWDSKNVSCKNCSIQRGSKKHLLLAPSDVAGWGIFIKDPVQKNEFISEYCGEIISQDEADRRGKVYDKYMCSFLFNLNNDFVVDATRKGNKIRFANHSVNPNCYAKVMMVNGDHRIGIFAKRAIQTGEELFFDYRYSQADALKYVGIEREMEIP
Chain of DNA (cytosine-5)-methyltransferase 1 (Homo sapiens) (P26358 whole entry, the tested form may be a part): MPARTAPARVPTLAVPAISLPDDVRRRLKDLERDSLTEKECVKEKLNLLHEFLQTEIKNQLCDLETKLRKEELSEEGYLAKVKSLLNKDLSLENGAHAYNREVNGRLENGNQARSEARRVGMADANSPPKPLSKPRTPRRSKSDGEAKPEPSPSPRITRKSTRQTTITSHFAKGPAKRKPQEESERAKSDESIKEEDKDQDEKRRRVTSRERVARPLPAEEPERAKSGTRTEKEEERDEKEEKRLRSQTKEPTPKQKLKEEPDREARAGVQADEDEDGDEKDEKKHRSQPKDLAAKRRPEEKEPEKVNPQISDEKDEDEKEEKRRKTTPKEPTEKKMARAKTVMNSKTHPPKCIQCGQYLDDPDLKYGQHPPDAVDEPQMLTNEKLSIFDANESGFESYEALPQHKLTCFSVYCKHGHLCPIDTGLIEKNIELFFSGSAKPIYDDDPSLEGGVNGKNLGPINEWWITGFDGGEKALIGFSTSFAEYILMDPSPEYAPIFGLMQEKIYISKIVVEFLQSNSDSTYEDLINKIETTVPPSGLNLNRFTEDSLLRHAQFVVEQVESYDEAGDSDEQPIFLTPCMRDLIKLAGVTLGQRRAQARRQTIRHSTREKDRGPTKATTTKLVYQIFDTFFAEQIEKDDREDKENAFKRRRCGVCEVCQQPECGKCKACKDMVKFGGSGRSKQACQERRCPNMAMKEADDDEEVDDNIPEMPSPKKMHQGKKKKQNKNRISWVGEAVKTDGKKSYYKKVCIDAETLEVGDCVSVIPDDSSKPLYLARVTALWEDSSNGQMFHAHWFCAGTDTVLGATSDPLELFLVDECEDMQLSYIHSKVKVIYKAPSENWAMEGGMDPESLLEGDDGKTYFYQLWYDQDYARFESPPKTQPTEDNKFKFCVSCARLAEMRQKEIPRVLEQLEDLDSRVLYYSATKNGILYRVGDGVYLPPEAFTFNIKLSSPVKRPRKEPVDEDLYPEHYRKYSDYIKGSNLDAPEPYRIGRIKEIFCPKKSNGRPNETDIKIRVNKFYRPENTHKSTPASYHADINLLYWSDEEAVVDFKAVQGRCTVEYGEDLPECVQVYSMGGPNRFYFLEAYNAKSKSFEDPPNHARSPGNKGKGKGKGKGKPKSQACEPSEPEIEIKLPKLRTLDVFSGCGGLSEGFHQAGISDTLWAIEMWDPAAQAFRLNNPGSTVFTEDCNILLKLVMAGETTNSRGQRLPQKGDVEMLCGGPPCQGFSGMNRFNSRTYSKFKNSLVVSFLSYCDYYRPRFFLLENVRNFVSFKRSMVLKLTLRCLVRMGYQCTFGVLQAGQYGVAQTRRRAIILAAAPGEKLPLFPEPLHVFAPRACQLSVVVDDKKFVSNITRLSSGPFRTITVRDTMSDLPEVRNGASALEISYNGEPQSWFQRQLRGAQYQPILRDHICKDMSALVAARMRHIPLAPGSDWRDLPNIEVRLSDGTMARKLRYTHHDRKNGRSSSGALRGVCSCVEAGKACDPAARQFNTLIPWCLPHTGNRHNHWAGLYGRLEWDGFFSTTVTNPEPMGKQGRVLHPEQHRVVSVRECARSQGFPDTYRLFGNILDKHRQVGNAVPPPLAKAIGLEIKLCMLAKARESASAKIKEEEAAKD
Chain of mRNA (2'-O-methyladenosine-N(6)-)-methyltransferase (Homo sapiens) (Q9H4Z3 whole entry): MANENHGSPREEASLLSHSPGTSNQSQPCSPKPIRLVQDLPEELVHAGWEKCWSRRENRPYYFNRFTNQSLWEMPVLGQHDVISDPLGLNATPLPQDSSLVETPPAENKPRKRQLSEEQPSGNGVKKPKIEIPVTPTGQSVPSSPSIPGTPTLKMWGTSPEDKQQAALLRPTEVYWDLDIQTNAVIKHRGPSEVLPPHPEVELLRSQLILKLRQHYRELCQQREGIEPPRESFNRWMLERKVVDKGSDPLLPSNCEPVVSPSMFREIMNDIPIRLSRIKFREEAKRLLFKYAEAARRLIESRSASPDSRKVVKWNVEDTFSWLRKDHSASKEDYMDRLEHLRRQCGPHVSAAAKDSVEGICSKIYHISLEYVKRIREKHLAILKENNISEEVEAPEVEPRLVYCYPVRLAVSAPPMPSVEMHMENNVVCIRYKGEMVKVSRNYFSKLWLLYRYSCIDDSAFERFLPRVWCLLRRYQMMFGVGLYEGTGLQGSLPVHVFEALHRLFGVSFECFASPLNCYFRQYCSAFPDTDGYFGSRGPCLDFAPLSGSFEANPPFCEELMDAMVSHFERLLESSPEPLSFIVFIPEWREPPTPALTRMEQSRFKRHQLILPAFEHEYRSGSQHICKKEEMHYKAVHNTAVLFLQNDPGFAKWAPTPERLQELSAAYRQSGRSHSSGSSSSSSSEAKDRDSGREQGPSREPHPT

CC(C)(C)OC(=O)N1CCC(CCCNc2ncnc3c2ncn3[C@@H]2O[C@H](CO)[C@@H](O)[C@H]2O)CC1
inactive: [1] | [2] | [3] | [4] | [5] | [6] | [7] | [8] | [9]

CC(C)(C)OC(=O)N1CCC(CCNc2ncnc3c2ncn3[C@@H]2O[C@H](CO)[C@@H](O)[C@H]2O)CC1
inactive: [1] | [2] | [3] | [4] | [5] | [6] | [7] | [8] | [9]

OC[C@H]1O[C@@H](n2cnc3c(NCCCc4ccc(O)cc4)ncnc32)[C@H](O)[C@@H]1O
inactive: [1] | [2] | [3] | [4] | [5] | [6] | [7] | [8] | [9]
